Results: ChEMBL document CHEMBL4396889, “From Inhibition to Degradation: Targeting the Antiapoptotic Protein Myeloid Cell Leukemia 1 (MCL1)” (J Med Chem, 2019)
Calls of active or inactive are those of the source. No cut-off for these calls is given here.

How the values were obtained:
[1] = target: T1, Protein cereblon/Induced myeloid leukemia cell differentiation protein Mcl-1 (Homo sapiens) (UniProt Q07820+Q96SW2); assay: Protac activity at Cereblon/MCL1 in human OPM2 cells assessed as protein abundance at 100 nM after 48 hrs by immunoblot analysis relative to control; type: cell-based
T1 sequence (Q07820 whole entry, looked up, canonical isoform): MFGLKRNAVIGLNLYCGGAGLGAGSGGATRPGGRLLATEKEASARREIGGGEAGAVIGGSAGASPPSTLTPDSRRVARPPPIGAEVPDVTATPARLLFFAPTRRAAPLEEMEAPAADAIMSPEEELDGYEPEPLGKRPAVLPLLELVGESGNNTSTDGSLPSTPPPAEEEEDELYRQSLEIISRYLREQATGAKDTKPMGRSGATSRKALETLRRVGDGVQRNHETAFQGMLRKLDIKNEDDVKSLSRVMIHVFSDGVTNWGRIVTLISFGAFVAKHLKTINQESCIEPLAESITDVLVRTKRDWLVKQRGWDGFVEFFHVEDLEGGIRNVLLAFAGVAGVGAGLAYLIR
T1 sequence (Q96SW2 whole entry, looked up, canonical isoform): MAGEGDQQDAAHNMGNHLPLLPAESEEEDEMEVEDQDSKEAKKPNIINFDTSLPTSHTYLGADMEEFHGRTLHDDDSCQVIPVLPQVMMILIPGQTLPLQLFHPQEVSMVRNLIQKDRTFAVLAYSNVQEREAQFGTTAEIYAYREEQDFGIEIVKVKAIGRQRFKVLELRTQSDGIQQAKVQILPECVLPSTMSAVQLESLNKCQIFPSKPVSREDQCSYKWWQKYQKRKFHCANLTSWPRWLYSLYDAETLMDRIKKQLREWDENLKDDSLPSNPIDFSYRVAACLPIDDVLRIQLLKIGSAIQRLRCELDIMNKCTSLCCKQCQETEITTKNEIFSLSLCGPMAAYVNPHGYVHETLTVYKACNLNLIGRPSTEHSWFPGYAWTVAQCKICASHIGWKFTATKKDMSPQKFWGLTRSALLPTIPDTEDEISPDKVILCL
How it was run: (§1)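 OPM2 multiple myeloma cells, wild type or CRBN-knockout, were treated for 48 h with degrader or DMSO vehicle. MCL1 long and short isoforms were detected by immunoblot and levels compared with DMSO controls.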

[2] = target: T1, Protein cereblon/Induced myeloid leukemia cell differentiation protein Mcl-1 (Homo sapiens); assay: Protac activity at Cereblon/MCL1 in human OPM2 cell lysate assessed as induction of MCL1 polyubiquitination incubated for 3 hrs by SDS-PAGE/immunoblot analysis; type: subcellular
How it was run: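 In vitro ubiquitinylation reactions; the target (MCL1 or BRD4) was then immunoprecipitated and the immunoprecipitate immunoblotted for ubiquitin.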

[3] = target: T1, Protein cereblon/Induced myeloid leukemia cell differentiation protein Mcl-1 (Homo sapiens); assay: Protac activity at Cereblon/MCL1 in human OPM2 cells assessed as protein abundance at 1 uM after 48 hrs by immunoblot analysis relative to control; type: cell-based; how it was run: as §1
[4] = target: T1, Protein cereblon/Induced myeloid leukemia cell differentiation protein Mcl-1 (Homo sapiens); assay: Protac activity at Cereblon/MCL1 in human OPM2 cells at 500 nM after 3 hrs in presence of proteasome inhibitor bortezomib by immunoblot analysis; type: cell-based
How it was run: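 OPM2 cells were treated for 3 h with DMSO, degrader and/or the proteasome inhibitor bortezomib, then immunoblotted for MCL1.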

[5] = target: T1, Protein cereblon/Induced myeloid leukemia cell differentiation protein Mcl-1 (Homo sapiens); assay: Protac activity at Cereblon/MCL1 long isoform in wild type human OPM2 cells assessed as protein abundance at 50 nM after 48 hrs by immunoblot analysis relative to control; type: cell-based; how it was run: as §1
[6] = target: T1, Protein cereblon/Induced myeloid leukemia cell differentiation protein Mcl-1 (Homo sapiens); assay: Protac activity at Cereblon/MCL1 long isoform in wild type human OPM2 cells at 100 nM after 48 hrs by immunoblot analysis relative to control; type: cell-based; how it was run: as §1
[7] = target: T1, Protein cereblon/Induced myeloid leukemia cell differentiation protein Mcl-1 (Homo sapiens); assay: Protac activity at Cereblon/MCL1 long isoform in wild type human OPM2 cells at 250 nM after 48 hrs by immunoblot analysis relative to control; type: cell-based; how it was run: as §1
[8] = target: T1, Protein cereblon/Induced myeloid leukemia cell differentiation protein Mcl-1 (Homo sapiens); assay: Protac activity at Cereblon/MCL1 short isoform in wild type human OPM2 cells assessed as MCL1 short isoform abundance at 100 nM after 48 hrs by immunoblot analysis relative to control; type: cell-based
How it was run: (§2)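 OPM2 wild-type cells, run alongside the CRBN-/- line, were treated for 48 h with compound or DMSO. The MCL1 long and short isoforms were then measured by immunoblot against the DMSO control.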

[9] = target: T1, Protein cereblon/Induced myeloid leukemia cell differentiation protein Mcl-1 (Homo sapiens); assay: Protac activity at Cereblon/MCL1 short isoform in wild type human OPM2 cells assessed as MCL1 short isoform abundance at 250 nM after 48 hrs by immunoblot analysis relative to control; type: cell-based; how it was run: as §2
[10] = target: T2, Induced myeloid leukemia cell differentiation protein Mcl-1 (Homo sapiens, UniProt Q07820); assay: Induction of MCL1 long isoform degradation in CRBN-/- human OPM2 cells assessed as protein abundance at 500 nM after 48 hrs by immunoblot analysis relative to control; type: cell-based; how it was run: as §1
T2 sequence (Q07820 whole entry, canonical isoform): as the sequence (Q07820 whole entry, looked up, canonical isoform) above

[11] = target: T2, Induced myeloid leukemia cell differentiation protein Mcl-1; assay: Induction of MCL1 short isoform degradation in CRBN-/- human OPM2 cells assessed as protein abundance at 100 nM after 48 hrs by immunoblot analysis relative to control; type: cell-based; how it was run: as §1
[12] = target: T2, Induced myeloid leukemia cell differentiation protein Mcl-1; assay: Induction of MCL1 short isoform degradation in CRBN-/- human OPM2 cells assessed as protein abundance at 500 nM after 48 hrs by immunoblot analysis relative to control; type: cell-based; how it was run: as §1
OPM-2 = assay: Induction of apoptosis in wild type human OPM2 cells assessed as cleaved caspase-3 at 250 nM after 24 hrs in presence of 1% FBS by immunoblot analysis (reference value: 92%); type: functional
[13] = target: T1, Protein cereblon/Induced myeloid leukemia cell differentiation protein Mcl-1 (Homo sapiens); assay: Protac activity at Cereblon/MCL1 long isoform in human OPM2 cells assessed as MCL1 long isoform level at 300 nM pre-incubated for 72 hrs followed by cycloheximide addition and measured after 60 mins by immunoblot analysis (reference value: 84%); type: cell-based
How it was run: (§3)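 Cycloheximide chase: cells were treated for 72 h with DMSO or degrader, with cycloheximide added for the final 30, 60 or 120 min. OPM2 and MM1.S cells were used, and wild-type OPM2 was compared with OPM2 CRBN-/- at 60 and 120 min. MCL1 was detected by immunoblot.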

[14] = target: T1, Protein cereblon/Induced myeloid leukemia cell differentiation protein Mcl-1 (Homo sapiens); assay: Protac activity at Cereblon/MCL1 short isoform in human OPM2 cells assessed as MCL1 short isoform level at 300 nM pre-incubated for 72 hrs followed by cycloheximide addition and measured after 30 mins by immunoblot analysis (reference value: 100%); type: cell-based
How it was run: (§4)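 OPM2 or MM1.S cells were treated for 72 h with compound or DMSO. Cycloheximide was added for the final 30, 60 or 120 min. MCL1 was read by immunoblot and compared with DMSO-treated cells as a normal-turnover reference.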

[15] = target: T1, Protein cereblon/Induced myeloid leukemia cell differentiation protein Mcl-1 (Homo sapiens); assay: Protac activity at Cereblon/MCL1 long isoform in human MM1S cells assessed as MCL1 long isoform level at 300 nM pre-incubated for 72 hrs followed by cycloheximide addition and measured after 120 mins by immunoblot analysis (reference value: 55%); type: cell-based; how it was run: as §3
[16] = target: T1, Protein cereblon/Induced myeloid leukemia cell differentiation protein Mcl-1 (Homo sapiens); assay: Protac activity at Cereblon/MCL1 short isoform in human MM1S cells assessed as MCL1 short isoform level at 300 nM pre-incubated for 72 hrs followed by cycloheximide addition and measured after 60 mins by immunoblot analysis (reference value: 98%); type: cell-based; how it was run: as §4
[17] = target: T1, Protein cereblon/Induced myeloid leukemia cell differentiation protein Mcl-1 (Homo sapiens); assay: Protac activity at Cereblon/MCL1 long isoform in wild type human OPM2 cells assessed as MCL1 long isoform level at 300 nM pre-incubated for 72 hrs followed by cycloheximide addition and measured after 60 mins by immunoblot analysis (reference value: 84%); type: cell-based; how it was run: as §3
[18] = target: T1, Protein cereblon/Induced myeloid leukemia cell differentiation protein Mcl-1 (Homo sapiens); assay: Protac activity at Cereblon/MCL1 long isoform in wild type human OPM2 cells assessed as MCL1 long isoform level at 300 nM pre-incubated for 72 hrs followed by cycloheximide addition and measured after 120 mins by immunoblot analysis (reference value: 53%); type: cell-based; how it was run: as §3
[19] = target: T1, Protein cereblon/Induced myeloid leukemia cell differentiation protein Mcl-1 (Homo sapiens); assay: Protac activity at Cereblon/MCL1 short isoform in wild type human OPM2 cells assessed as MCL1 short isoform level at 300 nM pre-incubated for 72 hrs followed by cycloheximide addition and measured after 60 mins by immunoblot analysis (reference value: 64%); type: cell-based
How it was run: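 OPM2 wild-type and OPM2 CRBN-/- cells were treated for 72 h with compound or DMSO, with cycloheximide present for the final 60 or 120 min. MCL1 was detected by immunoblot.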

[20] = target: T2, Induced myeloid leukemia cell differentiation protein Mcl-1; assay: Induction of MCL1 long isoform degradation in CRBN-/- human OPM2 cells assessed as protein abundance at 300 nM pre-incubated for 72 hrs followed by cycloheximide addition and measured after 60 mins by immunoblot analysis (reference value: 79%); type: cell-based; how it was run: as §3
[21] = target: T1, Protein cereblon/Induced myeloid leukemia cell differentiation protein Mcl-1 (Homo sapiens); assay: Protac activity at Cereblon/MCL1 long isoform in human OPM2 cells assessed as MCL1 long isoform abundance at 100 nM after 24 hrs by immunoblot analysis relative to control; type: cell-based
[22] = target: T1, Protein cereblon/Induced myeloid leukemia cell differentiation protein Mcl-1 (Homo sapiens); assay: Protac activity at Cereblon/MCL1 short isoform in human OPM2 cells assessed as MCL1 short isoform abundance at 50 nM after 24 hrs by immunoblot analysis relative to control; type: cell-based
[23] = target: T1, Protein cereblon/Induced myeloid leukemia cell differentiation protein Mcl-1 (Homo sapiens); assay: Protac activity at Cereblon/MCL1 short isoform in human OPM2 cells assessed as MCL1 short isoform abundance at 100 nM after 24 hrs by immunoblot analysis relative to control; type: cell-based
[24] = target: T1, Protein cereblon/Induced myeloid leukemia cell differentiation protein Mcl-1 (Homo sapiens); assay: Protac activity at Cereblon/MCL1 long isoform in human OPM2 cells assessed as MCL1 long isoform abundance at 500 nM after 24 hrs by immunoblot analysis relative to control; type: cell-based
[25] = target: T1, Protein cereblon/Induced myeloid leukemia cell differentiation protein Mcl-1 (Homo sapiens); assay: Protac activity at N-terminal His-tagged human MCL1 expressed in Escherichia coli/Cereblon in human OPM2 cell lysate assessed as ternary complex formation at 500 nM incubated for 4 hrs followed by cell lysate addition after overnight incubation by SDS-PAGE/immunoblot analysis

Compound: Cc1nn(C)c(COc2ccc(N3CCN(S(=O)(=O)N(C)C)CC3)cc2)c1-c1cccc2c(CCCOc3cccc4ccccc34)c(C(=O)O)n(CCN3CCN(C(=O)COc4cccc5c4C(=O)N(C4CCC(=O)NC4=O)C5=O)CC3)c12 (stereo unspecified)
- Activity [1]: 63%
- Activity [2]: Active
- Activity [3]: 110%
- Activity [4]: inactive
- Activity [5]: 100%
- Activity [6]: 69%
- Activity [7]: 70%
- Activity [8]: 53%
- Activity [9]: 47%
- Activity [10]: 100%
- Activity [11]: 100%
- Activity [12]: 100%
- Activity (OPM-2): 197%
- Activity [13]: 58%
- Activity [14]: 34%
- Activity [15]: 40%
- Activity [16]: 31%
- Activity [17]: 66%
- Activity [18]: 16%
- Activity [19]: 14%
- Activity [20]: 78%
- Activity [21]: 77%
- Activity [22]: 96%
- Activity [23]: 59%
- Activity [24]: 55%
- Activity [25]: Active
